The values below come from PMC6244714 (European Journal of Drug Metabolism and Pharmacokinetics, 2018).

The format of series [1] is in vivo, human. The conditions noted are these: healthy subjects. In a few lines:
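Open-label, one-sequence, two-period crossover in healthy males and females aged 18–55 years with BMI 18.5–29.9 kg/m2. Period 1: single oral 100 mg tablet of test compound after an ≥8 h fast. Period 2: proton-pump inhibitor 40 mg once daily on Days 1–9, with test compound given 2 h after it on Day 7. Safety was assessed in all subjects dosed with test compound, using TEAE nature, frequency and severity, blood pressure, pulse, hematology, biochemistry, urinalysis and 12-lead ECG.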

Series [2] is classed as in vivo, human.
The subject of another series is gastric pH. The conditions noted are these: omeprazole 40 mg once daily, healthy subjects; cited from earlier work.
Another series relates to CYP2C19. The note with it: cited from earlier work.
For series [3] the following is noted: cited from earlier work.
The conditions of series [4]: ref data on file, cited from earlier work.
For series [5] the following is noted: healthy volunteers; cited from earlier work.

SMILES strings stand for the structures. Values after ≈ are worked out from the molar mass of the structure shown. Where two headings read alike, the source gives them in different places.

As a reminder, the AUC is concentration integrated over time. A low value points to less exposure. Regarding `COc1ccc2[nH]c([S+]([O-])Cc3ncc(C)c(OC)c3C)nc2c1` (stereo not shown) [Omeprazole], the “Total number of TEAEs reported” value in series [1] is reported as “eight”. Also, the AUC in series [2] (human, plasma, po, 40 mg) amounted to 4230 ng·h/mL. This molecule also displayed a mean trough in series [2] (omeprazole 40 mg daily oral, Day 7 of Period 2, plasma) of 0.494 ng/mL. Besides, the “gastric pH” value in the series with gastric pH is on record as ~ 5. Further, the “inhibitor of CYP2C19” value in the series with CYP2C19 is “inhibitor”.

In general, solubility refers to the dissolved amount per volume that the medium holds. In the case of `Cc1nc(C(=O)NCC(=O)O)c(O)c2ccc(Oc3ccccc3)cc12` [Roxadustat], in series [1] (100 mg roxadustat alone or in combination with multiple daily oral doses of 40 mg omeprazole), the “Overall safety and tolerability” value is “safe and well tolerated”. Also, the “terminal elimination half-life (t½)” value in series [3] (after a single dose) was 12 to 14 h. Further, the “time to maximum plasma concentration” value in series [3] (after oral administration) is “approximately 2 h”. Further, the values for the solubility in series [4] (50 mM potassium phosphate buffer at pH 7.5) and in series [4] (simulated gastric fluid buffer at pH 1.2) were 3700 µg/mL (≈ 10.5 mM) and 1 µg/mL (≈ 0.00284 mM), respectively. Moreover, the in vitro solubility in series [4] (pH ~ 5) was 6 µg/mL. Moreover, the “impact on Cmax or AUCinf of S- or R-warfarin” value in series [5] is given as “does not impact”. The “substrate for CYP2C19” value with CYP2C19 (background statement, no reference given) was “not a substrate”.
